Laboratory results from ChEMBL document CHEMBL1221182, “Functional characterization of IRESes by an inhibitor of the RNA helicase eIF4A” (Nat Chem Biol, 2006).

Target: Eukaryotic initiation factor 4A-I (Mus musculus, UniProt P60843)
Assay: Inhibition of eIF4A-mediated cap-dependent protein synthesis in FF-HCV-Ren mRNA transfected Swiss mouse Krebs2 cell extract by [35S]methionine metabolic labeling study
In short: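 Cell-free translation in Krebs-2 extracts programmed with capped bicistronic FF-HCV-Ren transcript: cap-dependent firefly cistron, HCV IRES-driven renilla cistron. Final mRNA 5 µg ml⁻¹, K⁺ 100 mM, compound titrated. Controls carry a matched final DMSO level. Products labeled with [³⁵S]methionine, separated by 10% SDS-PAGE, and autoradiographed. Luciferase activities are read by luminometer and expressed relative to vehicle reactions.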

Eukaryotic initiation factor 4A-I, sequence (P60843 whole entry): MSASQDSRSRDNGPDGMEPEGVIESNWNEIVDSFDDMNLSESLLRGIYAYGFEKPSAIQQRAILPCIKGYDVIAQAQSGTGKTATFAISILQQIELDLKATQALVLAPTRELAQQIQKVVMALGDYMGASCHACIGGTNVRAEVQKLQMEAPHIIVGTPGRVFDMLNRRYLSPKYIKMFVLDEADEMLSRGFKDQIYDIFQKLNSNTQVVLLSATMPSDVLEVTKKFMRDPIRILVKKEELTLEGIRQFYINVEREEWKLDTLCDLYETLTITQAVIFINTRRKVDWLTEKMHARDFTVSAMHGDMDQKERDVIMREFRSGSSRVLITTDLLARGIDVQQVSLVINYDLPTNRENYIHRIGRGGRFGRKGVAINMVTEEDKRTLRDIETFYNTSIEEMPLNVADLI

| Structure (SMILES) | IC50 [µM] |
| --- | --- |
| C[C@H]1C[C@@]2(O[C@H]3C[C@H]4[C@@H]5CC[C@H]6C[C@H](O)CC[C@]6(C)[C@H]5C(=O)C[C@]4(C)[C@H]3[C@@]2(C)O)OC1(C)C | 9 |
| CC(=O)O[C@@H]1C[C@@]2(C)[C@@H](CC[C@@H]3[C@@H]2[C@@H](O)C[C@@]2(C)[C@H]3C[C@@H]3O[C@]4(C[C@H](C)C(C)(C)O4)[C@](C)(O)[C@@H]32)C[C@@H]1O [EPIHIPPURIN 1] | > 100 |
| CC(=O)O[C@@H]1C[C@@]2(C)[C@@H](CC[C@@H]3[C@@H]2[C@@H](O)C[C@@]2(C)[C@H]3C[C@@H]3O[C@@]4(C[C@H](C)C(C)(C)O4)[C@](C)(O)[C@@H]32)C[C@@H]1O | 1.5 |
| C[C@H]1C[C@@]2(O[C@H]3C[C@H]4[C@@H]5CC[C@H]6C[C@H](O)[C@H](O)C[C@]6(C)[C@H]5[C@@H](O)C[C@]4(C)[C@H]3[C@@]2(C)O)OC1(C)C | 1.7 |

Further lines, results first:

| IC50 [µM] | Structure (SMILES) |
| --- | --- |
| 91 | CC(=O)O[C@@H]1CC[C@@]2(C)[C@@H](CC[C@@H]3[C@@H]2[C@@H](O)C[C@]24[C@H](O)O[C@]5(C)[C@H]2[C@H](C[C@@H]34)O[C@]52C[C@H](C)C(C)(C)O2)C1 [HIPPURISTANOHEMIACETAL] |
| 64 | CC(=O)O[C@@H]1CC[C@@]2(C)[C@@H](CC[C@@H]3[C@@H]2[C@@H](OC(C)=O)C[C@@]2(C)[C@H]3C[C@@H]3O[C@@]4(C[C@H](C)C(C)(C)O4)[C@](C)(O)[C@@H]32)C1 |
| 52 | CC(=O)O[C@H]1C[C@@H]2CC[C@@H]3[C@H]([C@@H](O)C[C@@]4(C)[C@H]3C[C@@H]3O[C@]5(C[C@H](C)C(C)(C)O5)[C@](C)(O)[C@@H]34)[C@@]2(C)C[C@H]1O |
| 10 | CC(=O)O[C@@H]1CC[C@@]2(C)[C@@H](CC[C@@H]3[C@@H]2[C@@H](O)C[C@@]2(C)[C@H]3C[C@@H]3O[C@@]4(C[C@H](C)C(C)(C)O4)[C@](C)(O)[C@@H]32)C1 |
| > 100 | CC(=O)O[C@@H]1CC[C@@]2(C)[C@@H](CC[C@@H]3[C@@H]2[C@@H](O)C[C@@]2(C)[C@H]3C[C@@H]3O[C@]4(C[C@H](C)C(C)(C)O4)[C@](C)(O)[C@@H]32)C1 |
